Screening data from PubChem BioAssay.
Sampled rows, rich in hits. Any-hit rate of the full collection: about 3.1%.
KCNK3 block – human KCNK3 channel inhibitors, primary screen, CHO cells, FluxOR thallium flux, B-score; Potassium channel subfamily K member 3 (Homo sapiens), O14649; B-score at 10 µM; FluxOR fluorescence; hits give low values; AID 602410, 2012; actives 0.84% (n = 340,000);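 active = B-score under library mean minus 4 SD, starting fluorescence ratio at most library mean plus 5 SD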;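 also: more negative B-score means stronger inhibition of thallium flux through KCNK3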
hERG rescue – hERG rescue from dofetilide block, primary screen, cell-based, CHO-hERG, FluxOR thallium flux, dofetilide IC70 | dofetilide IC70 present | actives 0.51% (n = 310,000) | AID 1511, 2009 | activation (rescue from dofetilide block), less the hit threshold, % at 10 µM | Voltage-gated inwardly rectifying potassium channel KCNH2 (Homo sapiens), Q12809;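 active = activation above the mean of controls blocked by dofetilide plus 5 SD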;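 also: thallium influx through hERG after potassium depolarization seen as dye fluorescence rise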
KCNK9 inh – KCNK9 potassium channel inhibitors, primary screen, HEK293 cells, thallium flux. B-score at 10 µM. AID 488922, 2010. actives 1.2% (n = 310,000). FluxOR thallium flux fluorescence; hits give low values. Potassium channel subfamily K member 9 (Homo sapiens), Q9NPC2;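 active = ratio B-score over 3 SD below the library mean, with starting fluorescence within 5 SD of its mean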;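 also: negative B-score means less thallium flux so channel inhibition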
KCNQ1 block – inhibitors of human KCNQ1 channel, primary screen, cell-based, thallium flux, high-throughput; actives 1.3% (n = 310,000); B-score at 10 µM; AID 2642, 2010; CHO-K1 KCNQ1, FluxOR thallium flux fluorescence; hits give high values;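 active = compounds whose thallium flux B-score, printed positive for inhibition, exceeds three library SD while starting fluorescence stays within three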;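 also: channel opened by potassium depolarization with thallium stimulus after 20 min compound exposure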
Target sequence (P51787 whole entry, looked up): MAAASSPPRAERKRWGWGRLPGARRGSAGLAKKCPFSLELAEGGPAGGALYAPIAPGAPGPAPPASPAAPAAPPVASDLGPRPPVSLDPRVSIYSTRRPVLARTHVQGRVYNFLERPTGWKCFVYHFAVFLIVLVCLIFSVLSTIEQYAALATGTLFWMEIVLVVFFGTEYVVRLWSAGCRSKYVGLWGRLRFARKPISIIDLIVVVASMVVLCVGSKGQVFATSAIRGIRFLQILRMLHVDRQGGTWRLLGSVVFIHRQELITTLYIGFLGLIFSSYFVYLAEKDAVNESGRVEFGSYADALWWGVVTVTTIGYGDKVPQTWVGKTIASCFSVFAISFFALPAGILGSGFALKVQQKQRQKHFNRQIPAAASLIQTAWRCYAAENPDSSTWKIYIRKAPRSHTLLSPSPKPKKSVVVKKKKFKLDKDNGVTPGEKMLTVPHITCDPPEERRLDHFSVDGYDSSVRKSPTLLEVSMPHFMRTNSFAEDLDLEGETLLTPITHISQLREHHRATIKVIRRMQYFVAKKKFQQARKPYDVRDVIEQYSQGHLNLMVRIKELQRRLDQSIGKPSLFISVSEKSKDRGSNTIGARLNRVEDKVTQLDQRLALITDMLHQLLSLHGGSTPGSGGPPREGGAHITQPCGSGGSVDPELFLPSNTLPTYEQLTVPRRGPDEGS
KCNQ1 pot – potentiators or activators of KCNQ1 channel, primary screen, cell-based, thallium flux, high-throughput; Potassium voltage-gated channel subfamily KQT member 1 (Homo sapiens), P51787; CHO-K1 KCNQ1, thallium flux FluxOR fluorescence; hits give high values; B-score at 10 µM; actives 0.35% (n = 310,000);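 active = fluorescence ratio B-score, a plate-corrected score, at least three library SD, with initial intensity B-score within 5 SD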
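Test system: CHO-K1 cells stably expressing KCNQ1 / Medium: assay buffer / Also added: depolarizing K+/Tl+ stimulus, K2SO4 and Tl2SO4 each 12.5 mM in 5x stock / Incubation: 90 min dye loading and 20 min compound exposure, both at room temperature / Signal: thallium influx via FluxOR fluorescence, kinetic imaging / Evaluation: B score of baseline-normalized fluorescence ratio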
KCNQ1 inh valid – KCNQ1 potassium channel inhibitors, confirmation, cell-based, Tl flux, duplicate | shares compounds with KCNQ1 block | KCNQ1 cell line, FluxOR thallium flux fluorescence | inhibition, % at 10 µM | actives 93% (n = 1,600) | AID 588353, 2011;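 active = primary screen active, with duplicate mean exceeding buffer control mean plus 3 SD of buffer wells, cut at about 28% in these data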
CHO KCNQ1 ctr – thallium flux effects in parental CHO cells, counter-screen for KCNQ1 inhibitor project, cell-based, Tl flux | fluorescence ratio (Tl flux) at 10 µM | shares compounds with KCNQ1 block | actives 21% (n = 1,600) | parental CHO-K1, FluxOR thallium flux fluorescence ratio; hits give low values; zero means no signal rise above baseline;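 active = mean of duplicate thallium-flux fluorescence ratios in parental host cells more than 5 SD below the buffer control mean, cut at about 0.38 in these data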;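 also: ratio is peak minus minimum fluorescence divided by baseline fluorescence; actives read low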
KCNQ1 APC inh – KCNQ1 channel inhibitors, confirmation, orthogonal assay, cell-based, automated electrophysiology. calls only at 10 µM. actives 20% (n = 490). KCNQ1-CHO cells, automated patch clamp current. shares compounds with KCNQ1 block;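 active = KCNQ1 current drop exceeding 3 SD of negative control wells, seen in both duplicate runs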;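 also: steady state current during a 2 s step from -80 to +40 mV; negative values mean current inhibition and positive values mean potentiation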
KCNQ2 spec – KCNQ2 channel inhibition, selectivity assay for KCNQ1 inhibitor project, cell-based | shares compounds with KCNQ1 block | KCNQ2 cells, FluxOR thallium flux fluorescence | inhibition, % at 10 µM | actives 71% (n = 1,600) | AID 651746, 2012;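 active = mean percent inhibition of the KCNQ2 thallium signal more than 5 SD above the buffer-only control wells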;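 also: KCNQ2 expressed in CHO cells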
KCNQ1-KCNE1 inh – KCNQ1/KCNE1 channel inhibition, selectivity assay for KCNQ1 inhibitor project, CHO-K1 cells, thallium flux, FluxOR. shares compounds with KCNQ1 block. FluxOR thallium flux fluorescence. inhibition, % at 10 µM. actives 77% (n = 1,600);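 active = mean percent inhibition of duplicate wells above the buffer-only control mean plus 3 SD of those controls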
Numbers stand for hits; - = inactive; . = not tested or not shown; + = active, no number.

SMILES	KCNK3 block	hERG rescue	KCNK9 inh	KCNQ1 block	KCNQ1 pot	KCNQ1 inh valid	CHO KCNQ1 ctr	KCNQ2 spec	KCNQ1-KCNE1 inh	others
Cc1c(Nc2scc(-c3ccccc3)[n+]2-c2ccccc2)c(=O)n(-c2ccccc2)n1C	-	-	-	-	-	.	.	.	.
CCOC(=O)C1CCN(c2ncnc3c2oc2ccc(Cl)cc23)CC1	-	-	-	7	-	62	-	94%	-
COCCn1nnnc1C(c1ccccc1OC)N1CCN(C(=O)c2ccco2)CC1 (stereo not given)	-	-	-	-	-	.	.	.	.
S=C(NCc1cccs1)Nc1cc(Cl)cc(Cl)c1	-	-	-	6	-	33.5	-	77.7%	-
CC(=O)Nc1ccccc1C(=O)C(=O)Nc1cccc(C(=O)N2CC(C)CC(C)C2)c1 (stereo not given)	-	-	-	-	-	.	.	.	.
Cc1ccccc1C(=O)Nc1nc(-c2cccnc2)cs1	-	-	-	-	-	.	.	.	.
Cc1nc(Sc2ccccc2)c(C#N)cc1-c1ccccc1	-	-	-	6	-	95	-	105%	136%	KCNQ1 APC inh=+
OCCC1CN(Cc2cccnc2)CCN1CCc1ccccc1 (stereo not given)	-	-	-	7	-	-	-	-	-
CN(CC(=O)Nc1cccc(F)c1)C(=O)c1cn(-c2ccccc2)nc1-c1cccs1	-	-	-	8	-	79	-	83%	108%
Cc1cc(Cl)c(OCCCNCc2ccccc2)c(Br)c1	-	-	-	6	-	37	-	73%	-
O=[N+]([O-])c1cccnc1N1CCCCC1	-	-	-	-	-	.	.	.	.
O=C(c1cc2cc(F)ccc2[nH]1)N1CCC(Cc2ccccc2)CC1	-	-	-	-	-	.	.	.	.
Clc1ccc(OCc2cc(-c3ccccc3)no2)c(Cl)c1	-	-	-7.4	-	-	.	.	.	.
COc1cc(-c2nc3ccc(N4CCN(C)CC4)cc3[nH]2)cc(OC)c1OC	-	5.5	-	-	-	.	.	.	.
COC(=O)c1sc(NC(=S)NC(=O)c2ccccc2)nc1C	-	-	-	-	-	.	.	.	.
COc1cccc(NC(=O)COc2cc(O)c3c(c2)OC(C)(C)CC3=O)c1	-	-	-	7	-	49	-	78%	70%
CC(NCC(=O)Nc1cc(S(=O)(=O)N2CCOCC2)ccc1Cl)c1ccc(Cl)cc1Cl (stereo not given)	-	-	-	7	-	70	-	60%	92%
O=S(=O)(c1ccc2[nH]c3c(c2c1)CCCC3)N1CCCCC1	-	-	-	9	-	88	-	75%	110%	KCNQ1 APC inh=+
COc1cc2nc(CN(C)Cc3ccc(OC)c(OC)c3OC)[nH]c(=O)c2cc1OC	-	-	-	-	-	.	.	.	.
CCCCN(C(=O)CSCC(=O)Nc1ccc(OC)cc1)c1c(N)n(CC(C)C)c(=O)[nH]c1=O	-	.	.	.	.	.	.	.	.
COc1ccc(Nc2nc(-c3cccs3)nc3ccccc23)c(OC)c1	-	-	-	8	-	132	0.33	131%	+
CN(C)C1=NC[C@H](Cc2ccccc2)N1CC1CCC(C(C)(C)C)CC1 (stereo not given in full)	-	-	-	7	-	98	-	111%	70%
O=[N+]([O-])c1ccccc1C1Nc2cccc3cccc(c23)N1	-	-	-	6	-	.	.	.	.
COc1cccc(C(=O)Nc2ccc3nc(N4CCOCC4)cc(C)c3c2)c1	-	-	-	7	-	+	-	-	-	KCNQ1 APC inh=-
Clc1ccc2[nH]c(-c3ccccc3)cc2c1	-	-	-	9	-	131	-	92%	132%	KCNQ1 APC inh=-
SMILES	KCNK3 block	hERG rescue	KCNK9 inh	KCNQ1 block	KCNQ1 pot	KCNQ1 inh valid	CHO KCNQ1 ctr	KCNQ2 spec	KCNQ1-KCNE1 inh	others
S=C(NCCN(C1CCCCC1)C1CCCC1)Nc1cccc(Cl)c1	-	-	-	6	-	80	-	92%	-
CC(C)(C)CN1CCN(Cc2nc(-c3ccc(F)cc3)cs2)CC1CCO (stereo not given)	-	-	-	6	-	70	-	74%	64%
c1cncc(C(c2nnnn2C2CCCC2)N2CCCC2)c1 (stereo not given)	-	-	-	-	-	.	.	.	.
O=C(CCN1CCOCC1)c1ccc2c(c1)OCCO2	-	-	-	8	-	64	0.36	-	60%
COc1cccc(-c2ccc3c(c2)C2CC3CCN2C(C)=O)c1 (stereo not given)	-	.	.	.	.	.	.	.	.
Cc1ccnc(NC(c2ccccn2)c2c(C)[nH]c3ccccc23)c1 (stereo not given)	-	-	-	-	-	.	.	.	.
O=S(=O)(c1ccc(S(=O)(=O)N(Cc2ccc(F)cc2)C2CCCC2)cc1)N1CCCC1	-	-	-	6	-	57	-	-	94%
Cn1c(=O)c(NCCc2ccccc2)c2c3c(cccc31)C(=O)c1ccccc1-2	-	-	-	29	-	+	0.004	-	-
c1ccc(CN=C(NCc2ccccc2)NCc2ccccc2)cc1	-	.	.	.	.	.	.	.	.
OCCN1CCN(C(=S)NC2CCCC2)CC1	-	-	-	10	-	83	-	-	110%
Cn1c(=O)c(N)c2c3c(c(Br)ccc31)C(=O)c1ccccc1-2	-	-	-	21	-	+	0.029	-	-
O=C(O)COCC(=O)N1CCCN(c2nccc(C(F)(F)F)n2)CC1	-	-	-	-	-	.	.	.	.
Cc1ccc(-c2nnc(N3CCC(C)CC3)c3ccccc23)cc1C	-	-	-	12	-	164	0.31	114%	+
O=S(=O)(Oc1ccc(C(=S)N2CCOCC2)cc1)c1ccc(Cl)cc1	-	-	-	8	-	85.0	-	-	65.0%
CSc1nc(Oc2ccccc2)c2sccc2n1	-	-	-	-	-	.	.	.	.
Cc1ccc(/C=C/C2=NN(Cc3ccccc3)C(=O)CC2)cc1	-	-	-	-	-	.	.	.	.
O=C1N=C2N(CCN3CCCCC3)c3ccccc3N2/C1=C\c1ccc([N+](=O)[O-])s1	-	.	.	.	.	.	.	.	.
O=C(CSCc1ccc(Cl)cc1)N/N=C/c1ccc(Cl)cc1Cl	-	-	-	-	-	.	.	.	.
